Screening data: PubChem BioAssay, several laboratories
PostGolgi yeast: growth inhibition of a yeast mutant, post-Golgi transport screen. post-Golgi transport phenotypic cell assay. inhibition, % at 10 µM. 0.9% of 98,000 active. AID 739;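 further: yeast cells grown in 1536-well plates; yeast grown about 18 h at 30C before absorbance read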
Cav3 T inh: human Cav3.2 channel inhibition, primary screen. B-score at 10 µM. O95180. Cav3.2-expressing cells, Fluo-4 calcium fluorescence FDSS; stronger effect = lower value. 4% of 100,000 active;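 active means single-dose well whose peak fluorescence ratio is a statistical outlier from its plate by either plate-standardised score or position-corrected B-score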
tolC growth inh: blocks growth of E. coli BW25113 tolC mutant; 2.2% of 65,000 active; growth inhibition, % at 10 µM (by protocol); AID 573; OD615;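 active means growth inhibition at or above a cutoff equal to the mean over every tested compound plus 3 SD, cut at about 60% in these data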;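 further: growth measured after 20 h incubation at 37 °C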
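Test system – E. coli BW25113 ΔtolC::kan, tolC deletion mutant strain · Detection – OD at 615 nm · Buffer or medium – LB with kanamycin 50 µg/mL · Times – 20 h compound exposure of bacteria at 37 °C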
PostGolgi ctrl: inhibits growth of the yeast control strain; efflux-deficient yeast background strain, growth absorbance A615, 16 h; inhibition, % at 10 µM; 5% of 98,000 active; AID 738
E coli WT exp: E. coli BW25113 growth inhibition, expanded screen | OD600 absorbance | AID 710 | growth inhibition, % at 100 µM | 0.15% of 98,000 active;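 active means growth inhibition above about 50% at one test dose, limit read from the data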;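 further: growth measured after 20 h incubation at 37 °C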
An asterisk follows results filed as active; · = not tested or not shown. Compounds with a hit are over-represented: about 8.4% of the library has one in this group of screens. Unless noted, no stated cut-off is given here; in the data, active means inhibition above about 30%; inactive means the rest.

SMILES	PostGolgi yeast	Cav3 T inh	tolC growth inh	PostGolgi ctrl	E coli WT exp
COc1ccc(-c2cc(N)n(S(=O)(=O)c3c(F)c(F)c(F)c(F)c3F)n2)cc1OC	103.9*	-1.35	15.2	67.6*	3.0
CC(C)CN(CC(C)C)S(=O)(=O)N1CCC(C(=O)NCc2cccs2)CC1	-2.5	-3.73*	8.6	7.2	6.0
Cc1cc(C)cc(NS(=O)(=O)c2cnc(Cl)c(Cl)c2)c1	2.4	-5.58*	·	43.5*	25.0
COC(=O)c1ccc(NC(=O)CN2CCN(c3ccc(Cl)cc3)CC2)cc1	44.5*	1.05	-21.8	15.8	0.0
CCCSc1nc2c(cnn2-c2ccccc2)c(=O)[nH]1	7.6	0.0441	11.1	32.6*	-9.0
Cc1ccc(S(=O)(=O)N(CC(=O)Nc2cccc([N+](=O)[O-])c2)C2CCCCC2)cc1	-8.4	0.0269	·	35.2*	-5.0
COCCn1nnnc1C(c1ccc(OC)cc1OC)N1CCN(c2ccccc2F)CC1 (stereo not drawn)	-3.0	-0.124	4.5	5.9	1.0
Fc1ccc(Cn2nnnc2C(c2ccc(Cl)cc2)N2CCSCC2)cc1 (stereo not drawn)	-8.0	-7.11*	·	18.1	-6.0
COc1ccc(F)cc1CN1CCN(c2cc(C)nc3c4c(C)cc(C)nc4nn23)CC1	-10.3	-7.75*	51.6	-3.1	2.0
CC(NC(=O)c1ccc(CS(=O)(=O)Cc2ccccc2F)o1)c1ccc2c(c1)OCCO2 (stereo not drawn)	1.4	0.00186	7.4	8.2	-14.0
COc1ccc(S(=O)(=O)NC(CC(=O)NCc2ccco2)C(C)C)cc1 (stereo not drawn)	-0.2	·	-7.0	37.9*	0.0
CC1(c2ccc(Cl)c(Cl)c2)NC(=S)N2C1NC(=S)N2c1ccccc1 (stereo not drawn)	-9.8	-5.42*	·	16.4	9.0
CCOC(=O)/C(C#N)=C/c1ccc(-c2ccsc2C(=O)OC)o1	-4.0	-7.02*	·	12.9	-6.0
O=C(Nc1ccc2c(c1)C(=O)N(CC1CCCO1)C2=O)c1cccc(Br)c1 (stereo not drawn)	-0.5	-2.66*	·	14.8	-1.0
CCOC(=O)c1cn(-c2ccccc2)nc1-c1cccnc1	3.1	-0.181	4.2	9.3	9.0
Cc1ccc(-n2c(=O)[nH]cc(C(=O)Nc3ccc4c(c3)OCCO4)c2=O)cc1	-10.0	-0.0492	0.0	-0.1	-25.0
Cc1c(C(=O)N2CCCCC2)nnn1-c1nonc1N	-8.5	0.499	·	0.0	0.0
O=C(NC1CCCCC1)c1ccc(Cn2cc(Br)cn2)o1	-6.1	0.0231	-3.0	14.0	6.0
Clc1ccc2[nH]c(-c3ccccc3)cc2c1	-5.9	0.463	·	42.4*	-24.0
CCCOc1cc(N(CC)CC)ccc1/C=C(/C#N)c1nc2ccc(C)cc2[nH]1	-3.3	-5*	·	17.5	-25.0
O=C(CSc1cccc[n+]1[O-])c1cc2ccccc2o1	-5.4	-0.00582	5.4	-1.5	97.0*
CS(=O)(=O)N(CC(=O)N1CCN(c2ccccc2F)CC1)C1CCCCC1	-2.8	·	·	0.1	4.0
Cc1ccccc1Nc1cc(=O)oc2ccccc12	17.7	-0.00976	·	7.2	4.0
CCN(CC)S(=O)(=O)c1csc(C(=O)NCc2ccccc2)c1	-5.0	-0.406	0.5	2.6	-2.0
CN(C)/C=C(\C#N)c1nc2ccccc2[nH]1	11.4	0.952	9.1	5.1	4.0
SMILES	PostGolgi yeast	Cav3 T inh	tolC growth inh	PostGolgi ctrl	E coli WT exp
O=C(NC1=NCCS1)c1csc2ccccc12	3.0	0.367	-3.8	20.3	16.0
CC1CC(N(C(=O)c2ccco2)c2ccccc2)c2ccccc2N1 (stereo not drawn)	-2.7	-4.34*	67.9*	28.6	1.0
Cn1c2ccccc2c2cnn(CC(=O)N3CCN(c4ncccn4)CC3)c(=O)c21	·	·	-4.2	·	·
Cc1cccc2cc(CN(Cc3ccc(F)cc3)C(=O)N3CCOCC3)c(=O)[nH]c12	·	0.536	·	·	·
NC(=S)N/N=C/c1ccc(-c2ccc(Cl)c(Cl)c2)o1	66.8*	-0.076	·	81.3*	-4.0
COC(C/C=C\C(=O)COCc1ccccc1)OC	·	1.4	·	·	·
CCOC(=O)Nc1ccc2c(c1)N(C(=O)CCN1CCN(C)CC1)c1ccccc1S2	-4.4	-0.0212	·	1.5	-3.0
O=C(Nc1cccc(F)c1)N1CC=C(c2ccc(Cl)cc2)CC1	22.2	-7.41*	·	40.9*	0.0
CN(C)S(=O)(=O)c1ccc(Nc2ccc(-c3ccc4c(c3)OCCO4)nn2)cc1	-2.1	0.0545	·	1.0	5.0
Cc1cccc(-n2c(=O)c3c(n4cnnc24)-c2ccccc2CC32CCCCC2)c1	-17.5	0.353	·	45.9*	-9.0
O=C(NCc1ccco1)c1cc(S(=O)(=O)N2CCOCC2)ccc1Cl	5.1	0.0249	-21.8	35.4*	1.0
CC(C)(C)C(=O)NC1(C(F)(F)F)C(=O)Nc2c1c(=O)[nH]c(=O)n2Cc1ccco1 (stereo not drawn)	2.8	·	-25.0	2.7	6.0
O=C(CN1CCC(n2nnc3cc(F)ccc32)CC1)Nc1ccc2c(c1)CCC2	-2.9	-5.57*	23.8	2.6	4.0
O=C(c1cc(-c2ccccn2)nc2ccc(Br)cc12)N1CCc2ccccc2C1	29.8	·	·	70.7*	-1.0
Cc1cc(C)n(CCCNC(=O)c2ccc(S(=O)(=O)NCc3ccco3)cc2)n1	-7.4	·	-2.0	5.5	0.0
CCCN(CCC)S(=O)(=O)c1ccc(NS(=O)(=O)c2ccc(F)cc2)cc1	1.1	-3.9*	·	0.0	23.0
Cc1ccc(S(=O)(=O)c2nc(-c3ccccc3)oc2NCc2cccnc2)cc1	-13.2	-5.27*	57.1	6.1	-8.0
CC(=O)N1c2c(ccc3ccccc23)C(C)CC12CCCCC2 (stereo not drawn)	8.2	-3.22	·	38.1*	-9.0
COc1ccc(Cn2nnnc2C(c2ccccc2)N2CCN(C3CCCC3)CC2)cc1 (stereo not drawn)	-6.3	0.675	-2.2	2.5	-5.0
COc1cccc(C(C)NC(=O)Nc2cccc(C(F)(F)F)c2)c1 (stereo not drawn)	4.6	-8.29*	·	11.1	6.0
COc1cccc(-c2cc(C(=O)N3CCN(C(c4ccccc4)c4ccccc4)CC3)no2)c1	38.1*	-2.13	-3.7	1.2	-14.0
Cc1ccc(S(=O)(=O)N[C@H](C(=O)OCn2nnc3ccccc3c2=O)C(C)C)cc1	2.9	-3.77*	·	34.9*	-7.0
CCCOc1ccc(CC(=O)NCC2(c3ccccc3)CCOCC2)cc1OC	1.6	0.879	·	-1.6	5.0
COc1cccc2c1OC1(C)CC2NC(=O)N1Cc1ccccc1 (stereo not drawn)	14.9	-0.00764	·	18.3	1.0
Cc1nnc(SCC(=O)Nc2nsc(-c3ccc(C(C)(C)C)cc3)n2)s1	-0.5	-7.63*	·	62.0*	-7.0
SMILES	PostGolgi yeast	Cav3 T inh	tolC growth inh	PostGolgi ctrl	E coli WT exp
COc1cccc(CNc2nc3ccccc3n2CCN2CCCCC2)c1	20.4	1.34	-7.6	6.3	19.0
CC1(C)CC(=O)C2(CC3=C(CC(C)(C)CC3=O)O2)C(=O)C1	5.7	-0.674	-21.8	5.7	0.0
CN(C)CC1CCCCC1C1(O)c2ccccc2CSc2sccc21 (stereo not drawn)	·	-0.94	·	·	·
Cc1nn(-c2ccccc2)c2c1C(=O)N(c1ccccc1)C(=O)C(C)(C)C2	4.3	0.493	·	35.5*	4.0
O=C(CN1CCC(n2nnc3ccccc32)CC1)Nc1ccc2c(c1)CCC2	-5.4	-2.42	29.4	5.1	7.0
O=C(CC(=O)NC1CCCCC1)N/N=C/c1cccc2ccccc12	-4.2	-0.0614	·	12.4	1.0
